Key:
[1] = Hepatoprotective activity in rat WB-F344 cells assessed as inhibition of D-galactosamine-induced toxicity at 10 uM preincubated for 1 hr followed by D-galactosamine challenge measured after 24 hrs by MTT assay relative to control; assay type: functional
Method in brief: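 WB-F344 rat liver cells, compounds at 10 μM, D-galactosamine injury. Read-out is optical density. Survival is given as % of untreated normal cells. Inhibition (%) = [(OD sample − OD control)/(OD normal − OD control)] × 100. Bicyclol at 10 μM is the positive control. Data are means ± SD: n = 3 for samples, n = 6 for normal and control wells.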

[2] = Hepatoprotective activity against D-galactosamine-induced toxicity in rat WB-F344 cells assessed as cell survival at 10 uM preincubated for 1 hr followed by D-galactosamine challenge measured after 24 hrs by MTT assay relative to normal cell; assay type: functional; conditions: read-out: Survival
Method in brief: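 WB-F344 cells exposed to D-galactosamine, with test agents at 10 μM and bicyclol at 10 μM as positive control. Readout is optical density (OD). Survival is expressed as % of untreated normal cells. Values are means ± SD, n = 3 (n = 6 for normal and model-control groups).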

A549 = assay: Cytotoxicity against human A549 cells after 4 days by MTT assay; assay type: functional, cell-based; conditions: A549, 96 h
KB = assay: Cytotoxicity against human KB cells after 4 days by MTT assay; assay type: functional, cell-based; conditions: 96 h
[3] = Cytotoxicity against human Bel7402 cells after 4 days by MTT assay; assay type: functional, cell-based; conditions: Bel-7402, 96 h
[4] = Inhibition of tyrosine kinase (unknown origin) by ELISA; design: species or system Homo sapiens

Compound	inhibition at 10 µM [1] [%]	viability at 10 µM [2] [%]	IC50 (A549) [µM]	IC50 (KB) [µM]	IC50 [3] [µM]	IC50 [4] [µM]
CC(C)=C(C)[C@@H]1C[C@H]([C@H]2CC[C@@]3(C)C4=C(CC[C@]23C)[C@@]2(C)CC[C@H](O)C(C)(C)[C@@H]2CC4)C(=O)O1	71.9	91				
CC(C)c1ccc2c(c1)C(=O)C[C@H]1C(C)(C)CCC[C@@]21C(=O)O	34.4	79				
CC(C)=CCC(O)[C@@H](C)[C@H]1CC[C@@]2(C)C3=C(C(=O)C[C@]12C)[C@@]1(C)CC[C@H](O)C(C)(C)[C@@H]1CC3 (stereo partly drawn)	81.2	94				
CC(C)[C@@H](C)CC[C@@H](C)[C@H]1CC[C@H]2C3=CCC4C[C@@H](O)CC[C@]4(C)[C@H]3CC[C@]12C (stereo partly drawn)	37.4	80				
C=C(C)C(=O)CC(O)[C@@H](C)[C@H]1CC[C@@]2(C)C3=C(CC[C@]12C)[C@@]1(C)CC[C@H](O)C(C)(C)[C@@H]1CC3 (stereo partly drawn)			> 10	9.9	> 10	
CC(C)[C@@H](C)/C=C/[C@@H](C)[C@H]1CC[C@H]2C3=CC[C@H]4C[C@@H](O)CC[C@]4(C)[C@H]3CC[C@]12C	43.8	82				
CC(=O)/C=C/c1ccc(O)c(O)c1			> 10	> 10	4.7	
COC(=O)c1cc(OC)c2c(c1-c1c(CO)cc(OC)c3c1OCO3)OCO2 [BICYCLOL]		80				
O=c1[nH]cc(F)c(=O)[nH]1 [FLUOROURACIL]				8.1	5.5	
CC(C)=CC[C@@H](O)[C@@H](C)[C@H]1CC[C@@]2(C)C3=C(CC[C@]12C)[C@@]1(C)CC[C@H](O)C(C)(C)[C@@H]1CC3 [INOTODIOL]	56.3	86				
CC(C)=CCC[C@@H](C)[C@H]1CC[C@@]2(C)C3=C(CC[C@]12C)[C@@]1(C)CC[C@H](O)C(C)(C)[C@@H]1CC3 [LANOSTEROL]	74.8	92				
CC[C@H](CC[C@@H](C)[C@H]1CC[C@H]2[C@@H]3CCC4=C[C@@H](O)CC[C@]4(C)[C@H]3CC[C@]12C)C(C)C [LAWSARITOL]	40.6	81				
O=Cc1ccc(O)c(O)c1 [PROTOCATECHUALDEHYDE]			3.1	> 10	3.7	7.7
CC(C)=CCC[C@@H](C(=O)O)[C@H]1CC[C@@]2(C)C3=C(CC[C@]12C)[C@@]1(C)CC[C@H](O)C(C)(C)[C@@H]1CC3 [TRAMETENOLIC ACID]	75	92				
COc1cc(C(=O)O)ccc1O [VANILLIC ACID]	56.5	86				

Reference: ChEMBL document CHEMBL3102703, “Chemical constituents from Inonotus obliquus and their biological activities” (J Nat Prod, 2014)
